As usually defined, the IC50 is the concentration that gives 50% inhibition. A low value points to greater potency in that assay.

A value given as a limit tells only on which side of the number the result lay.

IC50 data for 10 compounds are collected here from ChEMBL document CHEMBL1781970, “Synthesis and antiproliferative evaluation of 23-hydroxybetulinic acid derivatives” (Eur J Med Chem, 2011).

Common to all, as to type: functional, cell-based
The test system of test [1] is HeLa. Kind of test: Antiproliferative activity against human HeLa cells after 72 hrs by MTT assay. The procedure, abridged:
(§1)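 Cells grown in RPMI 1640 with 10% FBS and 1% penicillin-streptomycin at 37 °C, 5% CO2, then seeded overnight in 96-well plates. Test compounds were dissolved in DMSO (doxorubicin control in PBS) and given at various concentrations for 72 h at 37 °C. MTT (5 mg/mL in PBS) was added for 4 h and OD read at 570 nm. IC50 was taken from dose-response curves; mean ± SD, ≥3 independent experiments.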
In general terms: Formazan colour is commonly taken as a measure of viable cells.

The test system of test [2] is MCF7. Kind of test: Antiproliferative activity against human MCF7 cells after 72 hrs by MTT assay. The note with it: MCF7, 72 h. The method in brief: as §1
The subject of test [3] is HepG2. Kind of test: Antiproliferative activity against human HepG2 cells after 72 hrs by MTT assay. The conditions noted are these: HepG2, 72 h. The procedure, abridged:
as §1

The subject of test [4] is B16. Kind of test: Antiproliferative activity against mouse B16 cells after 72 hrs by MTT assay. The conditions noted are these: B16, 72 h. The procedure, abridged:
as §1

For test [5], the system named is A-375. Put plainly: Antiproliferative activity against human A375 cells after 72 hrs by MTT assay. The conditions noted are these: A-375, 72 h. The procedure, abridged: as §1

Turning to `C=C(C)[C@@H]1CC[C@]2(C(=O)NCC(=O)N[C@@H](C)C(=O)OC)CC[C@]3(C)[C@H](CC[C@@H]4[C@@]5(C)CC[C@H](O)[C@@](C)(CO)[C@@H]5CC[C@]43C)[C@@H]12`, the IC50 in test [1] amounted to 8.27 µM; in test [2], 8.95 µM; in test [3] it was 12.1 µM; in test [4], 11.3 µM; in test [5], 5.01 µM.

Consider `C=C(CO)[C@@H]1CC[C@]2(C(=O)OC(C)(C)C)CC[C@]3(C)[C@H](CC[C@@H]4[C@@]5(C)CC[C@H](O)[C@@](C)(CO)[C@@H]5CC[C@]43C)[C@@H]12`, for which the IC50 in test [1] was 30.7 µM; in test [2], 16.4 µM; in test [3], 22.7 µM; in test [4], 84.1 µM; in test [5] it was 42.7 µM.

On to `C=C(C)[C@@H]1CC[C@]2(C(=O)N[C@@H](CCSC)C(=O)N[C@@H](CCSC)C(=O)O)CC[C@]3(C)[C@H](CC[C@@H]4[C@@]5(C)CC[C@H](O)[C@@](C)(CO)[C@@H]5CC[C@]43C)[C@@H]12`, for which the IC50 in test [1] was more than 100 µM; in test [2], 84.7 µM; in test [3], more than 100 µM; in test [4] it was 65.1 µM; in test [5], 89.3 µM.

In the case of `C=C(C)[C@@H]1CC[C@]2(C(=O)N3CCNCC3)CC[C@]3(C)[C@H](CC[C@@H]4[C@@]5(C)CC[C@H](O)[C@@](C)(CO)[C@@H]5CC[C@]43C)[C@@H]12`, the IC50 in test [1] was 7.12 µM; in test [2] it was 2.27 µM; in test [3] it was 8.85 µM; in test [4], 4.39 µM; in test [5], 2.3 µM.

Turning to `C=C(C)[C@@H]1CC[C@]2(C(=O)NCC(=O)N3CCC[C@H]3C(=O)O)CC[C@]3(C)[C@H](CC[C@@H]4[C@@]5(C)CC[C@H](O)[C@@](C)(CO)[C@@H]5CC[C@]43C)[C@@H]12`, the IC50 in test [1], in test [2], in test [3], in test [4] and in test [5] was more than 100 µM throughout.

On to `C=C(C)[C@@H]1CC[C@]2(C(=O)NCCN)CC[C@]3(C)[C@H](CC[C@@H]4[C@@]5(C)CC[C@H](O)[C@@](C)(CO)[C@@H]5CC[C@]43C)[C@@H]12`, for which the IC50 in test [1] turned out to be 8.92 µM; in test [2], 2.93 µM; in test [3], 9.57 µM; in test [4], 8.38 µM; in test [5], 4.83 µM.

`C=C(C)[C@@H]1CC[C@]2(C(=O)N3CCOCC3)CC[C@]3(C)[C@H](CC[C@@H]4[C@@]5(C)CC[C@H](OC(C)=O)[C@@](C)(COC(C)=O)[C@@H]5CC[C@]43C)[C@@H]12`: the IC50 in test [1] was 7.47 µM; in test [2], 26.4 µM; in test [3] it was 9.74 µM; in test [4] it was 18.5 µM; in test [5], 4.33 µM.

With `C=C(C)[C@@H]1CC[C@]2(C(=O)NCCNC(=O)CCC(=O)O)CC[C@]3(C)[C@H](CC[C@@H]4[C@@]5(C)CC[C@H](OC(C)=O)[C@@](C)(COC(C)=O)[C@@H]5CC[C@]43C)[C@@H]12`, the 50% inhibitory concentration (IC50) turned out to be 72.9 µM in test [1]; 51 µM in test [2]; 76.1 µM in test [3]; 82.6 µM in test [4]; 59.5 µM in test [5].

Regarding `C=C(C)[C@@H]1CC[C@]2(C(=O)NCC(=O)N[C@@H](Cc3c[nH]c4ccccc34)C(=O)OC)CC[C@]3(C)[C@H](CC[C@@H]4[C@@]5(C)CC[C@H](O)[C@@](C)(CO)[C@@H]5CC[C@]43C)[C@@H]12`, the IC50 in test [1] is 66.3 µM; in test [2], more than 100 µM; in test [3], 46.8 µM; in test [4], 44.4 µM; in test [5], more than 100 µM.

On to `COc1cccc2c1C(=O)c1c(O)c3c(c(O)c1C2=O)C[C@@](O)(C(=O)CO)C[C@@H]3O[C@H]1C[C@H](N)[C@H](O)[C@H](C)O1` [DOXORUBICIN], for which the IC50 turned out to be 0.13 µM in test [1], 0.19 µM in test [2], 0.14 µM in test [4] and 0.13 µM in test [5].
